Reference: ChEMBL document CHEMBL4706639, “Discovery of Novel Azetidine Amides as Potent Small-Molecule STAT3 Inhibitors” (J Med Chem, 2021)
The source made the active and inactive calls. The rule behind the calls is not given here.

Assays:
MCF-10A = assay: Cytotoxicity against human MCF-10A cells assessed as reduction in cell viability incubated for 72 hrs by CyQuant assay; type: cell-based
MDA-MB-468 = assay: Antiproliferative activity against human MDA-MB-468 cells harbouring STAT3 assessed as reduction in cell viability incubated for 72 hrs by CyQuant assay; type: functional, cell-based; details: MDA-MB-468, 72 h
MCF7 = assay: Antiproliferative activity against human MCF7 cells assessed as reduction in cell viability incubated for 72 hrs by CyQuant assay; type: functional, cell-based; details: MCF7, 72 h
MDA-MB-231 [1] = assay: Antiproliferative activity against human MDA-MB-231 cells assessed as reduction in cell viability incubated for 72 hrs by CyQuant assay; type: functional, cell-based; details: MDA-MB-231, 72 h
NIH3T3 = assay: Inhibition of oligonucleotide [32P]-labelled 5'-AGATTTCTAGGAATTCAA probe binding to STAT5 homodimer in mouse NIH3T3 nuclear extract at 10 uM preincubated for 30 mins followed by MGFe probe addition by EMSA analysis
[2] = target: T1, Signal transducer and activator of transcription 1 (Mus musculus) (UniProt P42225); assay: Inhibition of oligonucleotide [32P]-labelled 5'-AGCITCATTTCCCGTAAATCCCTA probe binding to STAT1 homodimer in mouse NIH3T3 nuclear extract at 10 uM preincubated for 30 mins followed by hSIE probe addition by EMSA analysis
T1 sequence (whole entry): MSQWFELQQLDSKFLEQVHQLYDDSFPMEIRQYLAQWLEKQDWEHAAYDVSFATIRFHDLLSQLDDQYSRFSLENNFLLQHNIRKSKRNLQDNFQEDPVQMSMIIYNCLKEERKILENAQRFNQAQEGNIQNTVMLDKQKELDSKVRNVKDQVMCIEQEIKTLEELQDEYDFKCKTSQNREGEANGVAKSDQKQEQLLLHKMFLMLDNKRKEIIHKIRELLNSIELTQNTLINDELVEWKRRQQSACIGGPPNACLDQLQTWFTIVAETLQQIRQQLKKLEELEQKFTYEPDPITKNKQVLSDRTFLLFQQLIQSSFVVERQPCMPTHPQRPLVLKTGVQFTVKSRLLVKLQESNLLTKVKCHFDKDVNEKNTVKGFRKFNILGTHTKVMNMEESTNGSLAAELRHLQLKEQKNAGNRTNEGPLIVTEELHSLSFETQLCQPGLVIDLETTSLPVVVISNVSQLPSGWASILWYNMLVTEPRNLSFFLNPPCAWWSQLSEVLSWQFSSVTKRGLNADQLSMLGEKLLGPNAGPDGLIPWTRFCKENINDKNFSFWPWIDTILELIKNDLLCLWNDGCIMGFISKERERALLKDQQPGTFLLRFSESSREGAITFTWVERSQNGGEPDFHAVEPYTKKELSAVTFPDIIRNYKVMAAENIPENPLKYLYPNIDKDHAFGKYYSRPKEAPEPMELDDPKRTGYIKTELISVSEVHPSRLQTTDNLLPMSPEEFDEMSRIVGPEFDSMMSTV

[3] = target: Signal transducer and activator of transcription 3 (Mus musculus, UniProt P42227); assay: Inhibition of oligonucleotide [32P]-labelled 5'-AGCITCATTTCCCGTAAATCCCTA probe binding to STAT3 SH2 domain in mouse NIH3T3/v-Src nuclear extract preincubated for 30 mins followed by hSIE probe addition by EMSA analysis; type: subcellular, Nucleus
Signal transducer and activator of transcription 3, sequence (P42227 whole entry, the tested form may be a part): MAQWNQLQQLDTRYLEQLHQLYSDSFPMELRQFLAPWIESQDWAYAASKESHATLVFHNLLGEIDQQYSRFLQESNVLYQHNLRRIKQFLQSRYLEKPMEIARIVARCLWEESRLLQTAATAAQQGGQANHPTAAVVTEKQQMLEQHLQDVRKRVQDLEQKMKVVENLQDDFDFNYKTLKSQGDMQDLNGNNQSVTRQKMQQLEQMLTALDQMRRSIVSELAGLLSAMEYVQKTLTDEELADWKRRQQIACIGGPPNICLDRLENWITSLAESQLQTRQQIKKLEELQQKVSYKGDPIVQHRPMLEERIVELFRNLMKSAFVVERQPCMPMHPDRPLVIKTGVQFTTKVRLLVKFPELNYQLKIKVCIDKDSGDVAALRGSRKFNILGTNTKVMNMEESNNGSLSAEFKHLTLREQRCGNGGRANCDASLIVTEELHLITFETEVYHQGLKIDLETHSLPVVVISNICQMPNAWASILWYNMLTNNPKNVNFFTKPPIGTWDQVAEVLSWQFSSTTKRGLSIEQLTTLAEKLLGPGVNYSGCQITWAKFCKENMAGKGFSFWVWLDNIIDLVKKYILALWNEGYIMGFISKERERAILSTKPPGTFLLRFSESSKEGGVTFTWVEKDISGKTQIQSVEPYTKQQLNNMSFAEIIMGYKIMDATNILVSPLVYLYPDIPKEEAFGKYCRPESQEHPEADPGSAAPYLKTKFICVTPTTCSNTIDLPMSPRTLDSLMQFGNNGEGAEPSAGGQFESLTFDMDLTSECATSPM

MDA-MB-231 [4] = assay: Anticlonogenic activity against human MDA-MB-231 cells assessed as inhibition of colony formation at 0.5 to 1 uM incubated for 4 hrs by crystal violet staining based assay; type: functional, cell-based; details: dose 0.5-1 µM
How it was run: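 MDA-MB-231 cells seeded as single-cell cultures (250 cells per well), treated once the next day with compound at 0–1 μM and grown until large colonies were visible. Colonies stained with crystal violet for 4 h and photographed. Three independent determinations.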

MDA-MB-231 [5] = assay: Antiproliferative activity against human MDA-MB-231 cells harbouring STAT3 assessed as reduction in cell viability at upto 10 uM incubated for 72 hrs by CyQuant assay; type: functional, cell-based; details: MDA-MB-231, 72 h

| SMILES | EC50 (MDA-MB-468) | EC50 (MCF7) | EC50 (MDA-MB-231 [1]) | EC50 (MCF-10A) | further results |
| --- | --- | --- | --- | --- | --- |
| O=C([C@H]1CCN1S(=O)(=O)c1c(F)c(F)c(F)c(F)c1F)N(Cc1ccc(C2CCCCC2)cc1)c1ccc2c(=O)[nH]ccc2c1 | 3.8 µM | 6.2 µM | 1.4 µM | 5.3 µM |  |
| O=C([C@H]1CCN1S(=O)(=O)c1c(F)c(F)c(F)c(F)c1F)N(Cc1ccc(C2CCCCC2)cc1)c1cc2[nH]ncc2cc1F |  | 9.4 µM | 2.4 µM | 8.1 µM |  |
| O=C(NO)c1ccc(N(Cc2ccc(C3CCCC3)cc2)C(=O)[C@H]2CCN2S(=O)(=O)c2c(F)c(F)c(F)c(F)c2F)cc1 | 1.8 µM | 7.2 µM | 3.1 µM | 7.3 µM |  |
| O=C(O)c1ccc(N(Cc2ccc(C3CCCCC3)nc2)C(=O)[C@H]2CCN2S(=O)(=O)c2c(F)c(F)c(F)c(F)c2F)cc1O |  |  |  |  | inhibition (NIH3T3): Active; inhibition [2]: Active |
| O=C(O)c1ccc(N(Cc2ccc(C3CCCCC3)cn2)C(=O)[C@H]2CCN2S(=O)(=O)c2c(F)c(F)c(F)c(F)c2F)cn1 |  |  |  |  | IC50 [3]: > 2 µM |
| O=C(O)c1ccc(N(Cc2ccc(C3CCOCC3)cc2)C(=O)[C@H]2CCN2S(=O)(=O)c2c(F)c(F)c(F)c(F)c2F)cc1O |  |  |  |  | inhibition (NIH3T3): Active; inhibition [2]: Active |
| O=C(O)c1ccc(N(Cc2ccc(C3CCOCC3)nc2)C(=O)[C@H]2CCN2S(=O)(=O)c2c(F)c(F)c(F)c(F)c2F)cc1O |  |  |  |  | inhibition (NIH3T3): Active; inhibition [2]: Active |
| O=C([C@H]1CCN1S(=O)(=O)c1c(F)c(F)c(F)c(F)c1F)N(Cc1cnc(C2CCCCC2)cn1)c1ccc2nn[nH]c2c1 | 2.3 µM |  | 2.1 µM |  |  |
| O=C([C@H]1CCN1S(=O)(=O)c1c(F)c(F)c(F)c(F)c1F)N(Cc1ccc(C2CCCCC2)cn1)c1ccc2nn[nH]c2c1 | 5.1 µM |  | 6.6 µM |  |  |
| COC(=O)c1ccc(N(Cc2ccc(C3CCCCC3)cc2)C(=O)[C@H]2CCN2S(=O)(=O)c2c(F)c(F)c(F)c(F)c2F)cc1O |  |  | 2.7 µM |  | inhibition (NIH3T3): Active; inhibition [2]: Active; IC50 [3]: > 4 µM |
| O=C([C@H]1CCN1S(=O)(=O)c1c(F)c(F)c(F)c(F)c1F)N(Cc1cnc(C2CCCCC2)cn1)c1cc2[nH]ncc2cc1F | 2 µM | 4.6 µM | 2 µM | 3.2 µM |  |
| Cn1ccc2cc(N(Cc3ccc(C4CCCCC4)cn3)C(=O)[C@H]3CCN3S(=O)(=O)c3c(F)c(F)c(F)c(F)c3F)ccc2c1=O |  | 2.8 µM | 2.3 µM | 4.4 µM |  |
| O=C(O)c1cc(F)c(N(Cc2ccc(C3CCCCC3)cc2)C(=O)[C@H]2CCN2S(=O)(=O)c2c(F)c(F)c(F)c(F)c2F)cc1O |  |  |  |  | inhibition (NIH3T3): Active; inhibition [2]: Active |
| O=C([C@H]1CCN1S(=O)(=O)c1c(F)c(F)c(F)c(F)c1F)N(Cc1cnc(C2CCCCC2)cn1)c1ccc2c(=O)[nH]ncc2c1 |  |  | 4.8 µM |  |  |
| O=C(O)c1coc(N(Cc2ccc(C3CCCCC3)cc2)C(=O)[C@H]2CCN2S(=O)(=O)c2c(F)c(F)c(F)c(F)c2F)n1 |  |  |  |  | IC50 [3]: > 5 µM |
| O=C([C@H]1CCN1S(=O)(=O)c1c(F)c(F)c(F)c(F)c1F)N(Cc1ccc(C2CCCCC2)cn1)c1ccc2c(=O)[nH]ccc2c1 | 2 µM | 2.2 µM | 1.2 µM | 2.7 µM |  |
| O=C(NO)c1ccc(N(Cc2ccc(C3CCOCC3)cc2)C(=O)[C@H]2CCN2S(=O)(=O)c2c(F)c(F)c(F)c(F)c2F)cc1 | 2.1 µM | > 10 µM | 4 µM | 4.3 µM |  |
| O=C([C@H]1CCN1S(=O)(=O)c1c(F)c(F)c(F)c(F)c1F)N(Cc1ccc(C2CCCCC2)cn1)c1cc2[nH]ncc2cc1F | 3.2 µM | 4.8 µM | 2.3 µM | 4.9 µM |  |
| COC(=O)c1ccc(N(Cc2ccc(C3CCCCC3)cc2)C(=O)[C@H]2CCN2S(=O)(=O)c2c(F)c(F)c(F)c(F)c2F)c(F)c1 |  |  | 4.4 µM |  | inhibition (NIH3T3): Active; inhibition [2]: Active; IC50 [3]: > 4 µM |
| COc1ccc(S(=O)(=O)Nc2cc(-c3c(O)ccc4ccccc34)c(O)c3ccccc23)cc1 [C-188-9] |  | 13.8 µM |  |  | EC50 (MDA-MB-231 [5]): 25.7 µM |
| O=C(O)c1ccc(N(Cc2ccc(C3CCCC3)cc2)C(=O)[C@H]2CCN2S(=O)(=O)c2c(F)c(F)c(F)c(F)c2F)cc1O |  |  |  |  | inhibition (NIH3T3): Active; inhibition [2]: Active |
| O=C(NO)c1ccc(N(Cc2ccc(C3CCCCC3)cn2)C(=O)[C@H]2CCN2S(=O)(=O)c2c(F)c(F)c(F)c(F)c2F)c(F)c1 | 4.2 µM |  | 5.8 µM |  |  |
| O=C(NO)c1cc(F)c(N(Cc2ccc(C3CCOCC3)cc2)C(=O)[C@H]2CCN2S(=O)(=O)c2c(F)c(F)c(F)c(F)c2F)cc1O |  |  | 5.1 µM |  |  |
| Cn1cnc2cc(N(Cc3ccc(C4CCCCC4)cn3)C(=O)[C@H]3CCN3S(=O)(=O)c3c(F)c(F)c(F)c(F)c3F)ccc2c1=O | 2.2 µM | 3.2 µM | 2.1 µM | 4.7 µM |  |
| O=C(NO)c1ccc(N(Cc2ccc(C3CCCCC3)cc2)C(=O)[C@H]2CCN2S(=O)(=O)c2c(F)c(F)c(F)c(F)c2F)c(F)c1 |  |  |  |  | inhibition (NIH3T3): Active; inhibition [2]: Active |
| O=C([C@H]1CCN1S(=O)(=O)c1c(F)c(F)c(F)c(F)c1F)N(Cc1ccc(C2CCCCC2)cn1)c1ccc2c(=O)[nH]cnc2c1 | 1.5 µM | 3.6 µM | 3.3 µM | 4 µM |  |
| O=C1NCc2cc(N(Cc3ccc(C4CCCCC4)cn3)C(=O)[C@H]3CCN3S(=O)(=O)c3c(F)c(F)c(F)c(F)c3F)c(F)cc21 |  |  | 2 µM |  |  |

Second part, led by results:

| EC50 (MDA-MB-468) | EC50 (MCF7) | EC50 (MDA-MB-231 [1]) | SMILES | EC50 (MCF-10A) | further results |
| --- | --- | --- | --- | --- | --- |
| 2.6 µM | 4.6 µM | 2.9 µM | NC(=O)c1ccc(N(Cc2ccc(C3CCCCC3)cn2)C(=O)[C@H]2CCN2S(=O)(=O)c2c(F)c(F)c(F)c(F)c2F)cc1O | 7.2 µM |  |
| 6.4 µM | 9.7 µM | 5.1 µM | O=C(NO)c1ccc(N(Cc2ccc(C3CCCCC3)cc2)C(=O)[C@H]2CCN2S(=O)(=O)c2c(F)c(F)c(F)c(F)c2F)cc1O | 7.5 µM | inhibition (NIH3T3): Active; inhibition [2]: Active |
| 1.6 µM | 5.7 µM |  | COC(=O)c1ccc(N(Cc2cnc(C3CCCCC3)cn2)C(=O)[C@H]2CCN2S(=O)(=O)c2c(F)c(F)c(F)c(F)c2F)cc1O | 3.8 µM | inhibition (MDA-MB-231 [4]): Active; IC50 [3]: 7.5 µM |
| 1.1 µM | 4.5 µM | 1.6 µM | O=C([C@H]1CCN1S(=O)(=O)c1c(F)c(F)c(F)c(F)c1F)N(Cc1ccc(C2CCCCC2)cc1)c1ccc2c(=O)[nH]ncc2c1 | 4.6 µM |  |
|  |  | 2 µM | O=C1NCc2cc(N(Cc3ccc(C4CCCCC4)cn3)C(=O)[C@H]3CCN3S(=O)(=O)c3c(F)c(F)c(F)c(F)c3F)ccc21 |  |  |
| 6.2 µM |  |  | O=C(NO)c1ccc(N(Cc2ccc(C3CCCCC3)cn2)C(=O)[C@H]2CCN2S(=O)(=O)c2c(F)c(F)c(F)c(F)c2F)cc1O |  |  |
|  | 6.8 µM | 5 µM | O=C(NO)c1ccc(N(Cc2ccc(C3CCCCC3)cc2)C(=O)[C@H]2CCN2S(=O)(=O)c2c(F)c(F)c(F)c(F)c2F)cc1 | 7.9 µM |  |
|  |  | 1.8 µM | COC(=O)c1ccc(N(Cc2ccc(C3CCCCC3)cn2)C(=O)[C@H]2CCN2S(=O)(=O)c2c(F)c(F)c(F)c(F)c2F)cc1O |  |  |
|  |  | 2 µM | COC(=O)c1ccc(N(Cc2ccc(C3CCCCC3)nc2)C(=O)[C@H]2CCN2S(=O)(=O)c2c(F)c(F)c(F)c(F)c2F)cc1O |  |  |
| 3.9 µM |  | 6.7 µM | CONC(=O)c1ccc(N(Cc2ccc(C3CCCCC3)cn2)C(=O)[C@H]2CCN2S(=O)(=O)c2c(F)c(F)c(F)c(F)c2F)cc1O |  |  |
| 5.1 µM |  | 5.2 µM | O=C(NO)c1ccc(N(Cc2cnc(C3CCCCC3)cn2)C(=O)[C@H]2CCN2S(=O)(=O)c2c(F)c(F)c(F)c(F)c2F)cc1O |  |  |
|  |  | 4.2 µM | O=C([C@H]1CCN1S(=O)(=O)c1c(F)c(F)c(F)c(F)c1F)N(Cc1cnc(C2CCCCC2)cn1)c1ccc2c(=O)[nH]cnc2c1 |  |  |
